The results in this text go back to ChEMBL document CHEMBL1155735, “Isolation and bioactivities of constitutents of the roots of Garcinia atroviridis” (J Nat Prod, 2001).

A word on the IC50: it is the concentration that inhibits the measured activity by half. Higher therefore signals a need for much substance.

Assay [1] has as its system Staphylococcus aureus. Kind of assay: Antibacterial activity against Staphylococcus aureus at 10 ug/disk by disk diffusion method. Particulars: read-out: DIZ. Format: functional. The essentials: (§1)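 Disk diffusion, with test compound applied at 10 µg per disk. Streptomycin sulfate served as the reference antibacterial. Procedure followed an earlier report.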
Assay [2] deals with Bacillus cereus. Briefly: Antibacterial activity against Bacillus cereus at 10 ug/disk by disk diffusion method. The note with it: read-out: DIZ. Format: functional. In a few lines:
as §1
For orientation: Agar diffusion results depend on both activity and mobility in agar.

In assay [3] the test system is Escherichia coli. Briefly: Antibacterial activity against Escherichia coli at 10 ug/disk by disk diffusion method. Format: functional. In a few lines: as §1
Assay [4] has as its system Aspergillus ochraceus. Kind of assay: Antifungal activity against Aspergillus ochraceus at 10 ug/disk by disk diffusion method. Format: functional, organism-based.
Assay [5] concerns Candida albicans. Kind of assay: […] activity against Candida albicans at 10 ug/disk by disk diffusion method. Format: functional, organism-based.
The test system of assay [6] is HeLa. Kind of assay: Cytotoxicity against human HeLa cells after 72 hrs by MTT assay. Format: functional, cell-based. The essentials:
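Human cervical carcinoma HeLa cells were exposed for 72 h and viability read by MTT. IC50 values were reported in µg/mL, with doxorubicin and colchicine run as reference standards. Method followed an earlier report.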
On the technique in general: Tetrazolium assays rely on reduction of a dye to a coloured formazan, in cell work by metabolically active cells.

Molecules are shown by their SMILES. Converted amounts (≈) assume the structure as drawn. The source made the active and inactive calls. The rule behind the calls is not given here.

As for `COc1c(O)c(CC=C(C)C)c(CC=C(C)C)c2c1Oc1cc(O)cc(O)c1C(=O)O2` [ATROVIRISIDONE], the zone of inhibition at 10 µg/disc in assay [1] amounted to 8 mm; in assay [2], 7.5 mm. Also, in assay [3], the “diameter of the inhibition zone (DIZ)” value is “inactive”. Also, the result in assay [4] and in assay [5] was inactive. In assay [6], the half-maximal inhibitory concentration (IC50) is above 30 µg/mL.

For `CN[C@@H]1[C@H](O[C@H]2[C@H](O[C@H]3[C@H](O)[C@@H](O)[C@H](N=C(N)N)[C@@H](O)[C@@H]3N=C(N)N)O[C@@H](C)[C@]2(O)C=O)O[C@@H](CO)[C@H](O)[C@H]1O` [STREPTOMYCIN], the zone of inhibition at 10 µg/disc in assay [1] was found to be 13.5 mm; in assay [2], 21 mm; in assay [3] (read-out: DIZ), 12.5 mm.

In assay [6], `COc1cc2c(c(OC)c1OC)-c1ccc(OC)c(=O)cc1[C@@H](NC(C)=O)CC2` [COLCHICINE] had an IC50 of 21 µg/mL (≈ 52.6 µM).

For `COc1cccc2c1C(=O)c1c(O)c3c(c(O)c1C2=O)C[C@@](O)(C(=O)CO)C[C@@H]3O[C@H]1C[C@H](N)[C@H](O)[C@H](C)O1` [DOXORUBICIN], 11 µg/mL (≈ 20.2 µM) corresponded to half-maximal inhibition in assay [6] (IC50).

Regarding `COC(=O)c1c(O)cc(O)cc1OC1=C(OC)C(=O)C(CC=C(C)C)=C(CC=C(C)C)C1=O` [ATROVIRINONE], the zone of inhibition at 10 µg/disc in assay [1] and in assay [2] was 6.5 mm in each case. Moreover, in assay [3], the “diameter of the inhibition zone (DIZ)” value is “inactive”. In addition, the result in assay [4] and in assay [5] was inactive. In addition, the IC50 in assay [6] came to 15 µg/mL (≈ 32.9 µM).
